The data set is described as follows: Toxicity liver stage against HepG2, at 10uM. Type of data set: cell-based. Set-up: test concentration 10 uM, cell line HepG2-A16-CD81EGFP. The settings on record: human, HepG2-A16-CD81EGFP cells; read-out: INHIBITION
In a few lines:
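Uninfected HepG2-A16-CD81EGFP cells, 3 × 10^3 per well, 1536-well, plated on prespotted compound at 10 μM final, parasite-free screening media added to match infected plates; puromycin 10 μM positive, DMSO 0.5% negative; run in parallel with 48 h PbLuc assay at 37 °C, 5% CO2; viability by CellTiter-Glo luminescence, normalized to controls.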
With `CN1CCN(Cc2ccncc2)Cc2cccnc21`, the cytotoxicity at 10 µM is -72.7%.

In the case of `Cc1ccc(N[C@@H]2CN(Cc3cc(C)on3)C[C@@H]3CCCO[C@@H]32)nn1`, the cytotoxicity at 10 µM was -0.113%.

In the case of `Cc1cn(-c2ccccc2)nc1NS(=O)(=O)c1cc(C(=O)O)cs1`, the cytotoxicity at 10 µM is -18.9%.

On to `COc1ccc(NC(=O)N(C)Cc2ccco2)cn1`, for which the cytotoxicity at 10 µM was -11.8%.

As for `CN1CCC(N(C)CCC(=O)N2CCC(Oc3ccc(Cl)cc3)CC2)C1` (stereo unspecified), the cytotoxicity at 10 µM was 7.04%.

As to `CCOc1cc(C)nc(N2CCN(C(=O)c3cc(Cl)c[nH]3)CC2)n1`, the cytotoxicity at 10 µM turned out to be 6.81%.

With `CNS(=O)(=O)c1cccc(CNCc2ccsc2)c1`, the cytotoxicity at 10 µM was -2.54%.

`CCCN1CCCn2nc(CNS(=O)(=O)c3cccc(C#N)c3)cc2C1`: the cytotoxicity at 10 µM is -2.96%.

On to `Cc1ccsc1[C@@H]1CCN(C(=O)CCC(=O)N2CCCCCC2)C[C@H]1O`, for which the cytotoxicity at 10 µM was -1.72%.

For `O=C(CCc1ccsc1)NC1CCN(c2cccc(F)c2)CC1`, the cytotoxicity at 10 µM was -3.89%.

As to `COc1ccc(CN2CCCC(Nc3cccc(F)c3)C2)cc1O` (stereo unspecified), the cytotoxicity at 10 µM was 5.76%.

Turning to `CN(CCC(F)(F)F)C(=O)[C@H]1CSCN1C(=O)OC(C)(C)C`, the cytotoxicity at 10 µM was -9.39%.

In the case of `NCC1CCC(C(NC(=O)CC2CCCC2)c2ccccn2)CC1` (stereo unspecified), the cytotoxicity at 10 µM is -14.6%.

Take `COCCCNS(=O)(=O)c1cccc(CSC)c1`: the cytotoxicity at 10 µM came out at 11.9%.

For `CC(C)OCCCNC(=O)C1CCCN(c2ccc3nncn3n2)C1` (stereo unspecified), the cytotoxicity at 10 µM stood at 1.77%.

On to `Cc1noc(C2CCN(C(=O)c3ccc(C(F)(F)F)nc3)CC2)n1`, for which the cytotoxicity at 10 µM is -6.16%.

Regarding `CCc1ccccc1N1CC(c2nnc(N)s2)CC1=O` (stereo unspecified), the cytotoxicity at 10 µM amounted to 0.502%.

For the compound `CCCn1cc(C(=O)N2CCCC(Cc3nccs3)C2)cn1` (stereo unspecified), the cytotoxicity at 10 µM was -11.4%.

Consider `O=C(c1cnns1)N1CCN(c2ccc(F)cc2Cl)CC1`, for which the cytotoxicity at 10 µM was -145%.

Turning to `O=C(NCc1ccccc1Cn1cncn1)C1CCCCC1`, the cytotoxicity at 10 µM is -2.06%.

As for `Cc1nnc(N2C[C@H](OCc3cccnc3)[C@H]3OCCC[C@H]32)s1`, the cytotoxicity at 10 µM worked out at 10.8%.

Consider `Cc1cc(C)c2nc(CNC3CCCNC3=O)cc(O)c2c1` (stereo unspecified), for which the cytotoxicity at 10 µM amounted to 5.84%.

In the case of `CNC(=O)CS(=O)(=O)C1CCN(S(=O)(=O)c2ccccc2Br)CC1`, the cytotoxicity at 10 µM is -18.3%.

Take `CCc1nc(CN2CCCN(Cc3cnn(C)c3)CC2)no1`: the cytotoxicity at 10 µM was -2%.

Take `O=C1N(Cc2cccc(F)c2F)CCCC1(O)CNCC1CCCCC1` (stereo unspecified): the cytotoxicity at 10 µM is -1.29%.

`Cc1ccc(NC2CCN(C(=O)Cc3cccc(F)c3)CC2)nn1`: the cytotoxicity at 10 µM is -5.23%.

`Cc1nc(Nc2ncccn2)cc(C2CCCN2CC(C)C)n1` (stereo unspecified): the cytotoxicity at 10 µM was 7.02%.

On to `CN(C)c1ccc2c(c1)CN(C(=O)c1ccco1)C2c1cnco1` (stereo unspecified), for which the cytotoxicity at 10 µM was 31.9%.

Regarding `CCCc1nc(C(C)(C)NC(=O)C2CC(=O)N(CC(C)C)C2)no1` (stereo unspecified), the cytotoxicity at 10 µM is -5.31%.

For the compound `COc1cc(C(C#N)NC(=O)CC2=CCCCC2)cc(OC)c1OC` (stereo unspecified), the cytotoxicity at 10 µM was 3.2%.

In the case of `Cn1cc(CCCN2CCN(C(=O)c3cccc(O)c3)CC2)cn1`, the cytotoxicity at 10 µM was -46.1%.

For the compound `Cc1nc(COC[C@@H]2CC[C@H]3[C@H](CCN3c3ncccn3)O2)cs1`, the cytotoxicity at 10 µM turned out to be 2.19%.

Take `Cc1cc(C2CCC2)nc(NCCC23CCCN2CCC3)n1`: the cytotoxicity at 10 µM was 0.414%.

Consider `CC(C)(C)c1cn(C2CCN(C(=O)c3cncnc3)CC2)nn1`, for which the cytotoxicity at 10 µM stood at 13%.

As for `O=C(NC1CCN(C2CC2)CC1)c1[nH]nc(C2CC2)c1Cl`, the cytotoxicity at 10 µM stood at 2.64%.

`c1cnc(N2CCCC(NCc3cccc4c3OCCO4)C2)nc1` (stereo unspecified): the cytotoxicity at 10 µM was -8.18%.

As for `CC1(C(N)=O)CN(S(=O)(=O)c2cccc(F)c2)CCO1` (stereo unspecified), the cytotoxicity at 10 µM was found to be 6.73%.

`CN(C)Cc1nc2c(o1)CN(C(=O)NCc1cccc(F)c1)C2`: the cytotoxicity at 10 µM was 5.32%.

Turning to `CC1CN(c2ccc(NC(=O)Cn3cccn3)cc2)CCO1` (stereo unspecified), the cytotoxicity at 10 µM stood at 3.94%.

As to `O=C(CNC(=O)C1CC1)Nc1c(F)cccc1Oc1ccccc1`, the cytotoxicity at 10 µM came out at 0.99%.

As for `CCCOCC1CCN(C(=O)Cn2cccc(C(F)(F)F)c2=O)C1` (stereo unspecified), the cytotoxicity at 10 µM was -16.3%.

On to `CN(C(=O)NC1CC1)C1CCN(c2ccc(Cl)cc2)CC1`, for which the cytotoxicity at 10 µM is -8.39%.

As to `O=C(NCC(F)(F)F)c1ccncc1`, the cytotoxicity at 10 µM was -19%.

As for `CCCN1CCN(C(=O)c2cccc(C)n2)[C@H]2CS(=O)(=O)C[C@H]21`, the cytotoxicity at 10 µM worked out at 2.13%.

For the compound `CCOCC(=O)N1CCCn2c(CN3CCCCC3)nnc2C1`, the cytotoxicity at 10 µM was -110%.

As to `COc1cc([C@@H]2N[C@H](c3nccs3)Cc3ccsc32)cc(OC)c1OC`, the cytotoxicity at 10 µM was determined as 8.71%.

As to `Cc1noc(C)c1CCC(=O)N1CCCC(n2cccn2)C1` (stereo unspecified), the cytotoxicity at 10 µM was -7.81%.

Take `CN1CCOC[C@H]1c1nc(-c2ccncc2)c[nH]1`: the cytotoxicity at 10 µM came to 2.23%.

Take `COc1cccc(-n2cc3[nH]c(=O)[nH]n3c2=O)c1`: the cytotoxicity at 10 µM was -6.47%.

As for `CCN1C[C@H]2C3(CCN(C(C)=O)CC3)CC[C@@]2(C(=O)N(C)C)C1`, the cytotoxicity at 10 µM is -104%.

Consider `Cc1occc1C(=O)N1C[C@@H]2CCCO[C@@H]2[C@H](NC(=O)CC2CC2)C1`, for which the cytotoxicity at 10 µM was -102%.

As for `CCC(C(=O)NCc1ccncc1)N(c1cccc(C)c1)S(C)(=O)=O` (stereo unspecified), the cytotoxicity at 10 µM is -5.88%.

Turning to `O=C1CC[C@H]2[C@@H](CCN2Cc2ccco2)N1`, the cytotoxicity at 10 µM came to 2.82%.

For `O=C(NC[C@H]1OC[C@@H](NC2CCC2)[C@@H]1O)Nc1ccccc1`, the cytotoxicity at 10 µM was -4.16%.

As to `O=c1[nH]nc2nc(N3CCCC3)ccn12`, the cytotoxicity at 10 µM was -6.07%.

Regarding `CC(C)c1n[nH]c(C2CN(C(=O)c3cn4ccccc4n3)CCO2)n1` (stereo unspecified), the cytotoxicity at 10 µM amounted to 0.153%.

For the compound `CCn1cc(CN(C)C(=O)c2cc(C(F)(F)F)n(C)n2)cn1`, the cytotoxicity at 10 µM is 10.4%.

Turning to `COCCNC(=O)[C@H]1CN(Cc2csc(C)n2)C[C@H]2OCC[C@@H]12`, the cytotoxicity at 10 µM worked out at 9.9%.

With `Cc1ccc(CNC(=O)N(C)Cc2cnn(C)c2)s1`, the cytotoxicity at 10 µM was -11.2%.

In the case of `Cn1cc(CN2C[C@@H]3COC[C@]3(CNC(=O)c3ccccc3)C2)cn1`, the cytotoxicity at 10 µM was -4.02%.

`CC(C(=O)N1CCOCC1)S(=O)(=O)Cc1noc(C(C)(C)C)n1` (stereo unspecified): the cytotoxicity at 10 µM was -14.2%.

Turning to `CCN1CCN(C)C(=O)C12CCN(Cc1csc(C)n1)CC2`, the cytotoxicity at 10 µM is 1.53%.

On to `Cc1cc(CN2CC[C@H]3OCC[C@@]3(C(=O)N3CCOCC3)C2)no1`, for which the cytotoxicity at 10 µM is 7.93%.

As for `Cn1cnnc1C1CCN(C(=O)CCCOc2ccccc2)CC1`, the cytotoxicity at 10 µM is -7.62%.

Regarding `CN(Cc1cscn1)C(=O)C(c1ccccc1)N1CCSCC1` (stereo unspecified), the cytotoxicity at 10 µM is 9.26%.

Consider `CS(=O)(=O)Nc1ccc(CNC(=O)CN2CCc3ccccc32)cc1`, for which the cytotoxicity at 10 µM came out at 7.1%.

As for `CN(Cc1ccccc1F)Cc1cc2c(cc1Br)OCCO2`, the cytotoxicity at 10 µM is -139%.

`Cc1ccc(CN(C)C)cc1NC(=O)C1CC=CC1`: the cytotoxicity at 10 µM was -8%.

With `Cc1ccc(CN2CCn3c(CNC(=O)c4cccn4C)cnc3C2)s1`, the cytotoxicity at 10 µM stood at 1.82%.

In the case of `OCC1CCN(C[C@@H]2CN(C3Cc4ccccc4C3)C[C@@H]2CO)CC1`, the cytotoxicity at 10 µM is -2.02%.

`Cc1cc(C(=O)N(CC(F)(F)F)C2CCOCC2)c(C)o1`: the cytotoxicity at 10 µM was -0.541%.

With `Cc1c(C(=O)N2CCSCC2)sc2nc(C(F)(F)F)ccc12`, the cytotoxicity at 10 µM is -8.58%.

For `CNc1nc(C)cc(N2CCC(C(=O)O)(n3ccc(C(C)C)n3)CC2)n1`, the cytotoxicity at 10 µM is 1.52%.

Regarding `Cc1nn(-c2ccc(C(=O)O)cc2)c2c1C(C(F)(F)F)SCC(=O)N2` (stereo unspecified), the cytotoxicity at 10 µM is -1.24%.

As for `CC(C)c1ncc2c(n1)CN(Cc1nc(Cc3ccccc3)no1)CC2`, the cytotoxicity at 10 µM is -14.6%.

Consider `Cc1nc(-c2ccc(F)cc2)cc(C2CCNCC2)n1`, for which the cytotoxicity at 10 µM was 8.1%.

`Cn1ccnc1CNC(=O)CCc1cccc(F)c1`: the cytotoxicity at 10 µM was 0.293%.

For `O=C(Nc1ccc(F)cc1)C(c1ccccc1)N1CCOCC1` (stereo unspecified), the cytotoxicity at 10 µM was -3.84%.

Take `Cc1ccnc(OCC(=O)N2CCCC2)n1`: the cytotoxicity at 10 µM was -10.2%.

On to `Cc1cnc(CN(C)C2CCN(CC(=O)Nc3c(C)n[nH]c3C)C2)o1` (stereo unspecified), for which the cytotoxicity at 10 µM was -6.38%.

With `COCCn1ccc2cc(NC(C)=O)ccc21`, the cytotoxicity at 10 µM was -12%.

With `CCn1nc(CC(C)C)cc1C(=O)NCC(F)(F)F`, the cytotoxicity at 10 µM was found to be 21.3%.

In the case of `O=C(c1n[nH]cc1Cl)N1CCOC(Cc2cccc(C(F)(F)F)c2)C1` (stereo unspecified), the cytotoxicity at 10 µM came to 4.19%.

With `Cn1cc(C(=O)N2CCCC(Cc3cnccn3)C2)cn1` (stereo unspecified), the cytotoxicity at 10 µM was -8.16%.

Take `Cn1cc(-c2nc(CN3CCOC(Cn4cccn4)C3)cs2)cn1` (stereo unspecified): the cytotoxicity at 10 µM is -4.04%.

Turning to `COc1ccc(Cc2ncc3c(n2)CN(C(=O)C2COCCO2)C3)cc1` (stereo unspecified), the cytotoxicity at 10 µM is -0.579%.

For the compound `Cc1cc(N2CCc3cncnc3C2)n2nc(C(F)(F)F)nc2n1`, the cytotoxicity at 10 µM worked out at 6.25%.

Consider `C=C(C)CN1CCC(C(=O)c2cc(F)ccc2F)CC1`, for which the cytotoxicity at 10 µM was -14.1%.

For the compound `COc1ccccc1OC1CCN(C(=O)c2cnc(C)s2)CC1`, the cytotoxicity at 10 µM is -19.2%.

For the compound `Cc1cnn(CCNCc2cccc(C#N)c2)c1`, the cytotoxicity at 10 µM is -2.01%.

As for `CN(C)C(=O)c1cc2c(nc1NCC1CC1)CCNCC2`, the cytotoxicity at 10 µM stood at 8.39%.

With `O=C(C1=CCCC1)N1C[C@H](OCc2cccnc2)[C@H]2OCCC[C@H]21`, the cytotoxicity at 10 µM stood at 7.86%.

Regarding `Cc1cc(C)cc(OCCCn2nc3ccccn3c2=O)c1`, the cytotoxicity at 10 µM is 3.95%.

In the case of `CCc1nc2n(n1)CC(NCc1cc(OC)c3c(c1)OCCO3)CC2` (stereo unspecified), the cytotoxicity at 10 µM is -4.93%.

With `CCCn1cc(Cl)c(C(=O)N2C[C@H]3CC(OC)C[C@H]3C2)n1` (stereo partly specified), the cytotoxicity at 10 µM is 0.19%.

As to `Cc1ccc(C(=O)NCCN2CCOCC2)c(=O)[nH]1`, the cytotoxicity at 10 µM was -8.44%.
